Laboratory results: ChEMBL document CHEMBL1147285, “A mammalian cell agar-diffusion assay for the detection of toxic compounds” (J Nat Prod, 1989)
Active and inactive are the calls of the source. The rule behind the calls is not given here. Numbered stars: 1 amine (or outer) side, 2 acyl side, 3 side chain; on linkers, the order of the positions; unused ones are H or OH. Bridge positions count the residues as written; N and C are the ends. Square brackets hold non-standard residues; d marks the D form. Peptide text beside a SMILES is read from it. I, II: the chains in the order shown. Actinocin(1to9) = Cc1c2oc3c(C)ccc(C(=O)[*:2])c3nc-2c(C(=O)[*:1])c(N)c1=O; NMeV = CN[C@H](C(=O)O)C(C)C; Sar = CNCC(=O)O

Columns and labels:
HT-29 [1] = assay: Antiproliferative activity against human HT-29 cells after 96 hrs by MTT assay; assay type: functional, cell-based; conditions: HT-29, 96 h
HT-29 [2] = assay: Antiproliferative activity against human HT-29 cells at 10 ug after 48 hrs by two-layer agar-diffusion method; assay type: functional, cell-based
Summary of the method: (§1)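 Compound (0.01-10 µg) spotted on Si gel pieces, air-dried, placed face down on 1.5% Noble agar in PBS-growth medium (20:80) for 60 min diffusion. After removal, cells (2 X 10^6/ml) in 0.3% low-temperature agarose overlaid; 48 h incubation. Cytotoxic zones shown by MTT (5 mg/ml in growth medium) over agarose; absence of zone scored as not detected.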

HT-29 [3] = assay: Antiproliferative activity against human HT-29 cells at 1 ug after 48 hrs by two-layer agar-diffusion method; assay type: functional; conditions: for zone of inhibition at 1 µg/disc: read-out: IZ; summary of the method: as §1
HT-29 [4] = assay: Antiproliferative activity against human HT-29 cells at 0.1 ug after 48 hrs by two-layer agar-diffusion method; assay type: functional; conditions: for zone of inhibition at 0.1 µg/disc: read-out: IZ; summary of the method: as §1
HT-29 [5] = assay: Antiproliferative activity against human HT-29 cells at 0.01 ug after 48 hrs by two-layer agar-diffusion method; assay type: functional; conditions: for zone of inhibition at 0.01 µg/disc: read-out: IZ; summary of the method: as §1
P388 [6] = assay: Antiproliferative activity against mouse P388 cells after 48 hrs by MTT assay; assay type: functional, cell-based; conditions: P388, 48 h
Summary of the method: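 Uncloned P-388 in RPMI 1640 + 10% horse serum, gentamicin 50 µg/ml; 200-µl cultures at 1 X 10' cells/ml with or without drug, 48 h exposure. MTT (5 mg/ml in medium, 75 µl) added for 90 min, formazan read at 570 nm; absorbance normalized to untreated wells; IC50 by linear regression of logit-transformed data.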

P388 [7] = assay: Antiproliferative activity against mouse P388 cells at 1 ug after 48 hrs by two-layer agar-diffusion method; assay type: functional; conditions: read-out: IZ; summary of the method: as §1
P388 [8] = assay: Antiproliferative activity against mouse P388 cells at 0.1 ug after 48 hrs by two-layer agar-diffusion method; assay type: functional; conditions: for zone of inhibition at 0.1 µg/disc: read-out: IZ; summary of the method: as §1
P388 [9] = assay: Antiproliferative activity against mouse P388 cells at 0.01 ug after 48 hrs by two-layer agar-diffusion method; assay type: functional; conditions: for zone of inhibition at 0.01 µg/disc: read-out: IZ; summary of the method: as §1
P388 [10] = assay: Antiproliferative activity against mouse P388 cells at 5 ug after 48 hrs by two-layer agar-diffusion method; assay type: functional; conditions: read-out: IZ; summary of the method: as §1
HT-29 [11] = assay: Antiproliferative activity against human HT-29 cells at 5 ug after 48 hrs by two-layer agar-diffusion method; assay type: functional; conditions: read-out: IZ; summary of the method: as §1

Row | Structure (SMILES) | IC50 (HT-29 [1]) | Activity (HT-29 [2]) | Activity (HT-29 [3]) | Activity (HT-29 [4]) | Activity (HT-29 [5]) | IC50 (P388 [6]) | zone of inhibition at 1 µg/disc (P388 [7]) [mm] | zone of inhibition at 0.1 µg/disc (P388 [8]) [mm] | zone of inhibition at 0.01 µg/disc (P388 [9]) [mm] | zone of inhibition at 1 µg/disc (HT-29 [3]) [mm] | zone of inhibition at 0.1 µg/disc (HT-29 [4]) [mm] | zone of inhibition at 0.01 µg/disc (HT-29 [5]) [mm] | Activity (P388 [9]) | zone of inhibition at 5 µg/disc (P388 [10]) [mm] | zone of inhibition at 5 µg/disc (HT-29 [11]) [mm] | Activity (P388 [8])
1 | Nc1nc2[nH]cnc2c(=S)[nH]1 [THIOGUANINE] | 1240 nM | inactive | inactive | inactive | inactive | 300 nM | > 40 | > 40 | > 40 |  |  |  |  |  |  | 
2 | CC[C@]1(O)C[C@H]2CN(CCc3c([nH]c4ccccc34)[C@@](C(=O)OC)(c3cc4c(cc3OC)N(C=O)[C@H]3[C@@](O)(C(=O)OC)[C@H](OC(C)=O)[C@]5(CC)C=CCN6CC[C@]43[C@@H]65)C2)C1 [VINCRISTINE] | 7 nM |  |  |  | inactive | 1.2 nM | > 40 | 32.5 | 12.5 | 30 | 15 |  |  |  |  | 
3 | CC[C@]1(O)C[C@@H]2CN(CCc3c([nH]c4ccccc34)[C@@](C(=O)OC)(c3cc4c(cc3OC)N(C)[C@H]3[C@@](O)(C(=O)OC)[C@H](OC(C)=O)[C@]5(CC)C=CCN6CC[C@]43[C@@H]65)C2)C1 [VINBLASTINE] | 4 nM |  |  |  |  | 0.7 nM | > 40 | 32.5 | 12.5 | 40 | 25 | 10 |  |  |  | 
4 | CN(Cc1cnc2nc(N)nc(N)c2n1)c1ccc(C(=O)N[C@@H](CCC(=O)O)C(=O)O)cc1 [METHOTREXATE] | 4400 nM | inactive | inactive | inactive | inactive | 66 nM | 40 | 27.5 |  |  |  |  | inactive |  |  | 
5 | Nc1ccn([C@@H]2O[C@H](CO)[C@@H](O)[C@@H]2O)c(=O)n1 [CYTARABINE] | 66 nM | inactive | inactive | inactive | inactive | 1230 nM | > 40 | 20 | 10 |  |  |  |  |  |  | 
6 | COc1cccc2c1C(=O)c1c(O)c3c(c(O)c1C2=O)C[C@@](O)(C(=O)CO)C[C@@H]3O[C@H]1C[C@H](N)[C@H](O)[C@H](C)O1 [DOXORUBICIN] | 37 nM |  |  | inactive | inactive | 74 nM | 25 | 17.5 | 5 | 5 |  |  |  |  |  | 
7 | COc1cccc2c1C(=O)c1c(O)c3c(c(O)c1C2=O)C[C@@](O)(C(C)=O)C[C@@H]3O[C@H]1C[C@H](N)[C@H](O)[C@H](C)O1 [DAUNORUBICIN] | 133 nM |  |  | inactive | inactive | 28 nM | 20 | 12.5 | 10 | 5 |  |  |  |  |  | 
8 | Nc1ncn([C@@H]2O[C@H](CO)[C@@H](O)[C@H]2O)c(=O)n1 [AZACITIDINE] | 3800 nM |  |  | inactive | inactive | 5000 nM | 30 | 12.5 |  | 20 |  |  | inactive |  |  | 
9 | C=C1C(=O)O[C@H]2C[C@@H]1C(OC(C)=O)C/C(C)=C/CC/C(C)=C/CC[C@@]2(C)O (stereo partly drawn) [CRASSIN ACETATE] | 0.26 µg/mL |  |  |  |  | 1 µg/mL | 9 |  |  |  |  |  |  | 20 | 17 | 
10 | COc1cc(NS(C)(=O)=O)ccc1Nc1c2ccccc2nc2ccccc12 [AMSACRINE] | 559 nM | inactive | inactive | inactive | inactive | 229 nM | 20 | 10 |  |  |  |  | inactive |  |  | 
11 | O=c1[nH]cc(F)c(=O)[nH]1 [FLUOROURACIL] | 690 nM | inactive | inactive | inactive | inactive | 609 nM | > 40 | 15 |  |  |  |  | inactive |  |  | 
12 | COc1cc2c(c(OC)c1OC)-c1ccc(OC)c(=O)cc1[C@@H](NC(C)=O)CC2 [COLCHICINE] |  |  |  |  |  | 24 nM | > 40 | 40 | 17.5 | > 40 | 40 | 25 |  |  |  | 
13 | CC[C@H]1CN2CCc3cc(OC)c(OC)cc3[C@@H]2C[C@@H]1C[C@H]1NCCc2cc(OC)c(OC)cc21 [EMETINE] | 33 nM |  |  |  | inactive | 7 nM | > 40 | 40 | 20 | 35 | 25 |  |  |  |  | 
14 | Cc1c2oc3c(C)ccc(C(=O)N[C@@H]4C(=O)N[C@H](C(C)C)C(=O)N5CCC[C@H]5C(=O)N(C)CC(=O)N(C)[C@@H](C(C)C)C(=O)O[C@@H]4C)c3nc-2c(C(=O)N[C@@H]2C(=O)N[C@H](C(C)C)C(=O)N3CCC[C@H]3C(=O)N(C)CC(=O)N(C)[C@@H](C(C)C)C(=O)O[C@@H]2C)c(N)c1=O [DACTINOMYCIN] (I: T[dV]P[Sar][NMeV] / II: T[dV]P[Sar][NMeV]; ester I:1-I:C, II:1-II:C; linker I:N-II:N via Actinocin(1to9)) | 223 nM | inactive | inactive | inactive | inactive | 0.2 nM | 5 |  |  |  |  |  | inactive |  |  | inactive
15 | COc1cc([C@@H]2c3cc4c(cc3[C@H](O)[C@H]3COC(=O)[C@H]23)OCO4)cc(OC)c1OC [PODOFILOX] | 11 nM |  |  |  |  | 5.9 nM | 40 | 32.5 | 12.5 | > 40 | > 40 | 25 |  |  |  | 
16 | CO[C@@]12[C@H](COC(N)=O)C3=C(C(=O)C(C)=C(N)C3=O)N1C[C@@H]1N[C@@H]12 [MITOMYCIN] | 99 nM |  |  | inactive | inactive | 3000 nM | 25 | 5 |  | 10 |  |  | inactive |  |  | 
17 | CO[C@H](C(=O)[C@@H](O)[C@@H](C)O)[C@@H]1Cc2cc3cc(O[C@H]4C[C@@H](O[C@@H]5C[C@@H](O)[C@H](O)[C@@H](C)O5)[C@H](O)[C@@H](C)O4)c(C)c(O)c3c(O)c2C(=O)[C@H]1O[C@H]1C[C@@H](O[C@@H]2C[C@@H](O)[C@@H](O[C@@H]3C[C@](C)(O)[C@H](O)[C@@H](C)O3)[C@@H](C)O2)[C@H](O)[C@@H](C)O1 [PLICAMYCIN] | 33 nM |  |  |  | inactive | 111 nM | 30 | 15 |  | 25 | 15 |  | inactive |  |  | 
